SUMO1 PPI mod: modulators of SUMO1 protein-protein interactions, primary screen, biochemical, uHTS. inhibition, % at 20 µM. SUMO1 binding to a labelled peptide, TR-FRET, 1 h. 0.33% of 360,000 active; in the data active = inhibition above about 37%
Target sequence (P63165 whole entry, looked up): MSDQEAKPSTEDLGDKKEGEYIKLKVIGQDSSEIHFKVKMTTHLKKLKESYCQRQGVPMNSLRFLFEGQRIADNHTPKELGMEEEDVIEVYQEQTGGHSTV
DNMT1 block: human DNMT1 methyltransferase inhibitors, primary screen, biochemical, molecular beacon, fluorescence, HinP1I cleavage, uHTS; 0.83% of 360,000 active; DNA (cytosine-5)-methyltransferase 1 (Homo sapiens), P26358; inhibition (reported as % activation of signal), % at 10 µM; in the data active = inhibition above about 50%
STEP inh: STEP phosphatase inhibitors, primary screen, biochemical, fluorescence intensity, uHTS | Tyrosine-protein phosphatase non-receptor type 5 (Homo sapiens), P54829 | recombinant STEP, OMFP fluorogenic substrate | inhibition, % at 20 µM | 0.25% of 360,000 active | AID 588621, 2011;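 active = inhibition at 20 µM, scaled per plate between control wells, above about 37%, limit read from the data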;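 note: 0% = DMSO with enzyme and substrate and 100% = substrate only without enzyme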
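Measure: Control-normalized % inhibition with plate pattern correction | Test system: STEP phosphatase, cell-free reaction | Medium: pH 6.0 Bis-Tris with DTT and Tween 20 | Technique: Fluorescence, 480/540 nm | Times: Reaction 20 min, ambient temperature | Doses: Single compound dose of 20 µM, 1% DMSO final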
LMPTP inh: LMPTP phosphatase inhibitors, primary screen, biochemical, fluorescence intensity, uHTS. 0.22% of 360,000 active. AID 651560, 2012. Low molecular weight phosphotyrosine protein phosphatase (Homo sapiens), P24666. inhibition, % at 20 µM. recombinant LMPTP-A, OMFP fluorogenic substrate;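 active = compounds that cut the enzyme signal by at least half of the control window in the single-dose screen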;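 note: plate controls were DMSO wells with enzyme plus substrate for no effect and substrate without enzyme for full effect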
Target sequence (P24666 whole entry, looked up): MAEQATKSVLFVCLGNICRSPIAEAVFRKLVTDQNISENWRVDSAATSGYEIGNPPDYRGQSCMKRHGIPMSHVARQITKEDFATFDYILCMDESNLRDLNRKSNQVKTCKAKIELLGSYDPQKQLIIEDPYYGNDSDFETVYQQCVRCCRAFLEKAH
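Test system: LMPTP-A, protein tyrosine phosphatase of low molecular weight; Input: 0.625 nM enzyme; Incubation: 50 min dark incubation at room temperature; Signal: endpoint fluorescence intensity from OMFP dephosphorylation; Read-out basis: % inhibition versus control wells.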
Scp1 inh: Scp-1 phosphatase inhibitors, primary screen, biochemical, colorimetric, uHTS; Carboxy-terminal domain RNA polymerase II polypeptide A small phosphatase 1 (Homo …; Recombinant Scp1, phosphopeptide, malachite green phosphate absorbance; inhibition, % at 20 µM; 0.88% of 340,000 active;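 active = inhibition above about 50% at 20 µM, limit read from the data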;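 note: plate controls were DMSO wells with enzyme for no effect and wells lacking enzyme for full effect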
Target sequence (Q9GZU7 76-261 limits assumed): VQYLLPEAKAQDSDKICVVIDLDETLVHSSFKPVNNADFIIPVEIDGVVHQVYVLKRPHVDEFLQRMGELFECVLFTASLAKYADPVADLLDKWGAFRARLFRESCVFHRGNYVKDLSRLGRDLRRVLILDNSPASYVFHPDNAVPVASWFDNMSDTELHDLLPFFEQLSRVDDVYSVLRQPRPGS
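Test system: SCP-1 phosphatase catalytic domain, residues 76-261 | Compound dosing: One concentration, 20 µM, with 1.0% DMSO | Schedule: 45 min room-temperature reaction, 5 min colour, 30 min stabiliser | Detection: Absorbance at 630 nm | Read-out basis: % inhibition of SCP-1 phosphate liberation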
DNMT1 interf DR: spectral interference with molecular beacon fluorescence, dose response, artefact control for DNMT1 inhibitor project, biochemical, fluorescent molecular beacon | spectral interference counter-screen | 200 tested, under 10 active | AID 602382, 2012 | shares compounds with DNMT1 block | IC50, µM; call rule not given here
DNMT1 confirm: DNMT1 methyltransferase inhibitor retest, confirmation, biochemical, molecular beacon, fluorescence, single concentration; shares compounds with DNMT1 block; DNMT1 molecular beacon HinP1I cleavage; inhibition, % at 10 µM; 8% of 2,300 active;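 active = average inhibition of at least 30% in the single-concentration confirmation test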
Beacon interf: counter-screen for DNMT1 inhibitors: spectral interference | 1% of 2,300 active | activation (fluorescence interference), % at 10 µM | AID 602387 | shares compounds with DNMT1 block | DNMT1 molecular beacon spectral interference counterscreen, fluorescence 485/520;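 active = activation of at least 30% at 10 µM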;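 note: DNMT1 catalytic domain with a HinP1I cleavage step and a FAM/dabcyl DNA beacon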
Active calls of the source: *. The list is not random: actives were taken first. Their share in the collection is about 1.7%.

Screening CCN1CCN(c2ccccc2NC(=O)c2ccc(-n3cccn3)cc2)CC1 returned SUMO1 PPI mod 7, DNMT1 block -5, STEP inh -2, LMPTP inh -1 and Scp1 inh -5.
O=C(Nc1ccc(N2CCCC2)cc1)C(c1ccccc1)c1ccccc1 was read as SUMO1 PPI mod 8, DNMT1 block 73*, STEP inh 7, LMPTP inh 4, Scp1 inh 3, DNMT1 confirm 2 and Beacon interf -1.
`O=c1oc2c3c4c(cc2s1)CCCN4CCC3` gave SUMO1 PPI mod 9, DNMT1 block 85*, STEP inh 3, LMPTP inh 67*, Scp1 inh 3, DNMT1 confirm -3 and Beacon interf -2.
`CCOC(=O)C(=N/O)/C(C)=N/NC(C)=O` gave SUMO1 PPI mod -4, DNMT1 block 0, STEP inh -2, LMPTP inh 1 and Scp1 inh -4.
For Nc1cc(S(=O)(=O)Nc2ccc(Cl)cc2)ccc1N1CCOCC1 the results were SUMO1 PPI mod 1, DNMT1 block 169*, STEP inh 13, LMPTP inh 2, Scp1 inh -1, DNMT1 confirm 2 and Beacon interf 4.
Screening O=C(NCc1ccccc1)C(c1ccc(-c2ccccc2)cc1)N1CCN(c2ccccc2F)CC1 (stereo unspecified) returned SUMO1 PPI mod 2 and LMPTP inh 4.
For Cc1cc(Br)ccc1NC(=O)CNC(=O)Cc1ccc(S(=O)(=O)N2CCOCC2)s1 the results were SUMO1 PPI mod -3, DNMT1 block -6, STEP inh 0, LMPTP inh 0 and Scp1 inh 1.
For CC(C)C(OC(=O)c1nsc(Cl)c1Cl)C(=O)NC1CCCCC1 (stereo unspecified) the results were SUMO1 PPI mod 2, DNMT1 block -3, STEP inh -2, LMPTP inh 0 and Scp1 inh -6.
`CSC1=NSC2=NC(=O)/C(=C/c3coc4ccc(O)cc4c3=O)C(=N)N12` gave SUMO1 PPI mod 42*, DNMT1 block 82*, STEP inh -80, LMPTP inh 6, Scp1 inh 22, DNMT1 confirm 13 and Beacon interf -3.
For CCCN(C)C1CN(Cc2cn(Cc3ccc(C)cc3)nn2)S(=O)(=O)C1 (stereo unspecified) the results were SUMO1 PPI mod 6 and LMPTP inh -2.
O=C(/C=C/c1ccc(Br)o1)NCc1ccccc1 was read as SUMO1 PPI mod 11, DNMT1 block 74*, STEP inh 2, LMPTP inh 34, Scp1 inh -2, DNMT1 confirm 9 and Beacon interf 4.
CCc1ccc(CN(Cc2cccnc2)C(=O)/C=C/c2ccc(OC)cc2)cc1 was read as SUMO1 PPI mod -27, DNMT1 block 57*, STEP inh -1, LMPTP inh 3, Scp1 inh 10, DNMT1 confirm 2 and Beacon interf 0.
For C=CCn1c(C)cc(-c2csc(NC(=O)C3CCN(c4ncnc5sc(C)c(C)c45)CC3)n2)c1C the results were SUMO1 PPI mod -1, DNMT1 block 65*, STEP inh 1, LMPTP inh 1, Scp1 inh 6, DNMT1 confirm 3 and Beacon interf -7.
CN(CC(=O)Nc1ccccc1Cl)C(=O)COC(=O)c1ccc([N+](=O)[O-])s1 was read as SUMO1 PPI mod 16, DNMT1 block 65*, STEP inh 2, LMPTP inh -1, Scp1 inh 5, DNMT1 confirm -2 and Beacon interf -6.
`Cc1ccc(-c2[nH]ncc2/C=N/n2c(COc3ccccc3)nc3ccccc3c2=O)cc1` gave SUMO1 PPI mod -1, DNMT1 block 67*, STEP inh -1, LMPTP inh 1, Scp1 inh -8, DNMT1 confirm 3 and Beacon interf 5.
`Cc1cc(O)cc(=O)n1Cc1ccccc1` gave SUMO1 PPI mod 2, DNMT1 block 1, STEP inh -2, LMPTP inh -1 and Scp1 inh -11.
For O=C(COC(=O)CCC1CCCC1)Nc1ccc(Cl)cc1F the results were SUMO1 PPI mod -1, DNMT1 block 12, STEP inh -1, LMPTP inh 2 and Scp1 inh -11.
O=C1c2cccc3c(N4CCCCC4)ccc(c23)C(=O)N1c1ccccn1 was read as SUMO1 PPI mod -27, DNMT1 block 2, STEP inh -5, LMPTP inh -1 and Scp1 inh 0.
Screening COC(CNC(=O)c1ccc2c(c1)ncn2-c1cccc(C)c1)OC returned SUMO1 PPI mod 3, DNMT1 block -5, STEP inh -5, LMPTP inh -1 and Scp1 inh -12.
Screening O=C(O)CCCCC1SCC2NC(=O)NC21 (stereo unspecified) returned SUMO1 PPI mod -1, DNMT1 block 82*, STEP inh 0, LMPTP inh -2, Scp1 inh -1, DNMT1 confirm 2 and Beacon interf 3.
For CC12CCC(C)(O1)C1C(=O)N(c3nccs3)C(=O)C12 (stereo unspecified) the results were SUMO1 PPI mod 1, DNMT1 block 8, STEP inh -1, LMPTP inh 0 and Scp1 inh -8.
`O=C(Nc1ccc(S(=O)(=O)NCc2ccco2)cc1)c1cccc(F)c1` gave SUMO1 PPI mod 5, DNMT1 block 84*, STEP inh 8, LMPTP inh 1, Scp1 inh 34, DNMT1 confirm 8 and Beacon interf 7.
Screening CCCCCCCCN1[C@@H](CC(=O)OC)c2cc(F)ccc2S1(=O)=O returned SUMO1 PPI mod 6, DNMT1 block 82*, STEP inh 1, LMPTP inh 52*, Scp1 inh -15, DNMT1 confirm 3 and Beacon interf 5.
O=S(=O)(NCc1ccccc1)c1cccc2nsnc12 was read as SUMO1 PPI mod -29, DNMT1 block 85*, STEP inh -1, LMPTP inh 1, Scp1 inh 9, DNMT1 confirm 1 and Beacon interf 2.

Assay outcomes: PubChem, Sanford-Burnham Center for Chemical Genomics
